Measured values as given in ChEMBL document CHEMBL4049446 (J Med Chem, 2017).

What was measured:
[1] = system: Human immunodeficiency virus 1; experiment: Antiviral activity against amprenavir-resistant HIV1 NL4-3 harboring protease L10F/V32I/L33F/M46L/I54M/A71V mutant infected in human MT4 cells assessed as reduction in p24 Gag protein production after 7 days by chemiluminescent enzyme immunoassay; assay type: functional, cell-based; conditions: Human immunodeficiency virus 1, NL4-3, MT4, 168 h
Procedure, shortened: (§1)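 Variants are HIV-1 NL4-3 selected in vitro under protease inhibitors: APV, ATV, IDV, LPV, NFV and SQV at 5 µM, TPV at 15 µM. Assays run in triplicate; IC50 given as mean ± 1 standard deviation from three independent experiments.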

[2] = system: Human immunodeficiency virus 1; experiment: Antiviral activity against tipranavir-resistant HIV1 NL4-3 harboring protease L10I/L33I/M36I/M46I/I54V/K55R/I62V/L63P/A71V/G73S/V82T/L90M/I93L mutant infected in human MT4 cells assessed as reduction in p24 Gag protein production after 7 days by chemiluminescent enzyme immunoassay; assay type: functional, cell-based; conditions: Human immunodeficiency virus 1, NL4-3, MT4, 168 h; procedure, shortened: as §1
[3] = system: Human immunodeficiency virus 1; experiment: Ratio of IC50 for saquinavir-resistant HIV1 NL4-3 harboring protease L10I/N37D/G48V/I54V/L63P/G73C/I84V/L90M mutant infected in human MT4 cells to IC50 for wild type HIV1 NL4.3 infected in human MT4 cells; assay type: functional
Procedure, shortened: (§2)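 Fold change is the IC50 against each resistant variant divided by the IC50 against wild-type HIV-1 NL4-3, measured in the same triplicate antiviral assays (three independent experiments).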

[4] = Inhibition of HIV1 protease expressed in Escherichia coli using 2-aminobenzoyl-Thr-Ile-Nle-Phe(p-N02)-Gln-Arg-NH as substrate preincubated for 5 to 10 mins followed by substrate addition measured after 1 hr by fluorescence assay; parameters: species or system Human immunodeficiency virus 1
[5] = system: Human immunodeficiency virus 1; experiment: Antiviral activity against lopinavir-resistant HIV1 NL4-3 harboring protease L10F/V32I/M46I/I47A/A71V/I84V mutant infected in human MT4 cells assessed as reduction in p24 Gag protein production after 7 days by chemiluminescent enzyme immunoassay; assay type: functional, cell-based; conditions: Human immunodeficiency virus 1, NL4-3, MT4, 168 h; procedure, shortened: as §1
[6] = system: Human immunodeficiency virus 1; experiment: Antiviral activity against HIV1 Lai infected in human MT2 cells; assay type: functional, cell-based; conditions: Human immunodeficiency virus 1, M:B_Lai
[7] = system: Human immunodeficiency virus 1; experiment: Antiviral activity against wild type HIV1 NL4-3 infected in human MT4 cells assessed as reduction in p24 Gag protein production after 7 days by chemiluminescent enzyme immunoassay; assay type: functional, cell-based; conditions: Human immunodeficiency virus 1, NL4-3, MT4, 168 h
[8] = system: Human immunodeficiency virus 1; experiment: (§3) Antiviral activity against darunavir-resistant HIV1 derived from 20 passages harboring protease L10I/I15V/K20R/L24I/V32I/M36I/M46L/L63P/V82A/L89M mutant infected in human MT4 cells assessed as reduction in p24 Gag protein production after 7 days by chemiluminescent enzyme immunoassay; assay type: functional, cell-based; conditions: Human immunodeficiency virus 1, MT4, 168 h
Procedure, shortened: (§4)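 MT-4 cells (1×10^4) exposed to 50 TCID50 of wild-type HIV-1 NL4-3 or DRV-selected variants (20, 30 or 51 passages) and cultured with various inhibitor concentrations. IC50 read by p24 assay. Run in triplicate; mean ± 1 standard deviation from three independent experiments.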

[9] = system: Human immunodeficiency virus 1; experiment: Antiviral activity against darunavir-resistant HIV1 derived from 30 passages harboring protease L10I/I15V/K20R/L24I/V32I/M36I/M46L/L63P/K70R/V82A/I84V/L89M mutant infected in human MT4 cells assessed as reduction in p24 Gag protein production after 7 days by chemiluminescent enzyme immunoassay; assay type: functional, cell-based; conditions: Human immunodeficiency virus 1, MT4, 168 h; procedure, shortened: as §4
[10] = system: Human immunodeficiency virus 1; experiment: as §3, with “51” for “20”, “L10I/I15V/K20R/L24I/V32I/L33F/M36I/M46L/I54M/L63P/K70Q/V82I/I84V/L89M” for “L10I/I15V/K20R/L24I/V32I/M36I/M46L/L63P/V82A/L89M”; assay type: functional, cell-based; conditions: Human immunodeficiency virus 1, MT4, 168 h
[11] = system: Human immunodeficiency virus 1; experiment: Antiviral activity against nelfinavir-resistant HIV1 NL4-3 harboring protease L10F/K20T/D30N/K45I/A71V/V77I mutant infected in human MT4 cells assessed as reduction in p24 Gag protein production after 7 days by chemiluminescent enzyme immunoassay; assay type: functional, cell-based; conditions: Human immunodeficiency virus 1, NL4-3, MT4, 168 h; procedure, shortened: as §1
[12] = system: Human immunodeficiency virus 1; experiment: Ratio of IC50 for darunavir-resistant HIV1 derived from 20 passages harboring protease L10I/I15V/K20R/L24I/V32I/M36I/M46L/L63P/V82A/L89M mutant infected in human MT4 cells to IC50 for wild type HIV1 NL4.3 infected in human MT4 cells; assay type: functional; procedure, shortened: as §2
[13] = system: Human immunodeficiency virus 1; experiment: Ratio of IC50 for darunavir-resistant HIV1 derived from 30 passages harboring protease L10I/I15V/K20R/L24I/V32I/M36I/M46L/L63P/K70R/V82A/I84V/L89M mutant infected in human MT4 cells to IC50 for wild type HIV1 NL4.3 infected in human MT4 cells; assay type: functional; procedure, shortened: as §2
[14] = system: Human immunodeficiency virus 1; experiment: Ratio of IC50 for darunavir-resistant HIV1 derived from 51 passages harboring protease L10I/I15V/K20R/L24I/V32I/L33F/M36I/M46L/I54M/L63P/K70Q/V82I/I84V/L89M mutant infected in human MT4 cells to IC50 for wild type HIV1 NL4.3 infected in human MT4 cells; assay type: functional; procedure, shortened: as §2
[15] = system: Human immunodeficiency virus 1; experiment: Antiviral activity against saquinavir-resistant HIV1 NL4-3 harboring protease L10I/N37D/G48V/I54V/L63P/G73C/I84V/L90M mutant infected in human MT4 cells assessed as reduction in p24 Gag protein production after 7 days by chemiluminescent enzyme immunoassay; assay type: functional, cell-based; conditions: Human immunodeficiency virus 1, NL4-3, MT4, 168 h; procedure, shortened: as §1
[16] = system: Human immunodeficiency virus 1; experiment: Antiviral activity against indinavir-resistant HIV1 NL4-3 harboring protease L10F/L24I/M46I/I54V/L63P/A71V/G73S/V82T mutant infected in human MT4 cells assessed as reduction in p24 Gag protein production after 7 days by chemiluminescent enzyme immunoassay; assay type: functional, cell-based; conditions: Human immunodeficiency virus 1, NL4-3, MT4, 168 h; procedure, shortened: as §1
[17] = system: Human immunodeficiency virus 1; experiment: Antiviral activity against atazanavir-resistant HIV1 NL4-3 harboring protease L23I/E34Q/K43I/M46I/I50L/G51A/L63P/A71V/V82A/T91A mutant infected in human MT4 cells assessed as reduction in p24 Gag protein production after 7 days by chemiluminescent enzyme immunoassay; assay type: functional, cell-based; conditions: Human immunodeficiency virus 1, NL4-3, MT4, 168 h; procedure, shortened: as §1
[18] = system: Human immunodeficiency virus 1; experiment: Ratio of IC50 for amprenavir-resistant HIV1 NL4-3 harboring protease L10F/V32I/L33F/M46L/I54M/A71V mutant infected in human MT4 cells to IC50 for wild type HIV1 NL4.3 infected in human MT4 cells; assay type: functional; procedure, shortened: as §2
[19] = system: Human immunodeficiency virus 1; experiment: Ratio of IC50 for lopinavir-resistant HIV1 NL4-3 harboring protease L10F/V32I/M46I/I47A/A71V/I84V mutant infected in human MT4 cells to IC50 for wild type HIV1 NL4.3 infected in human MT4 cells; assay type: functional; procedure, shortened: as §2
[20] = system: Human immunodeficiency virus 1; experiment: Ratio of IC50 for indinavir-resistant HIV1 NL4-3 harboring protease L10F/L24I/M46I/I54V/L63P/A71V/G73S/V82T mutant infected in human MT4 cells to IC50 for wild type HIV1 NL4.3 infected in human MT4 cells; assay type: functional; procedure, shortened: as §2
[21] = system: Human immunodeficiency virus 1; experiment: Ratio of IC50 for nelfinavir-resistant HIV1 NL4-3 harboring protease L10F/K20T/D30N/K45I/A71V/V77I mutant infected in human MT4 cells to IC50 for wild type HIV1 NL4.3 infected in human MT4 cells; assay type: functional; procedure, shortened: as §2
[22] = system: Human immunodeficiency virus 1; experiment: Ratio of IC50 for atazanavir-resistant HIV1 NL4-3 harboring protease L23I/E34Q/K43I/M46I/I50L/G51A/L63P/A71V/V82A/T91A mutant infected in human MT4 cells to IC50 for wild type HIV1 NL4.3 infected in human MT4 cells; assay type: functional; procedure, shortened: as §2
[23] = system: Human immunodeficiency virus 1; experiment: Ratio of IC50 for tipranavir-resistant HIV1 NL4-3 harboring protease L10I/L33I/M36I/M46I/I54V/K55R/I62V/L63P/A71V/G73S/V82T/L90M/I93L mutant infected in human MT4 cells to IC50 for wild type HIV1 NL4.3 infected in human MT4 cells; assay type: functional; procedure, shortened: as §2

SMILES | IC50 [1] [nM] | IC50 [2] [nM] | Ratio IC50 [3] | Ki [4] [nM] | IC50 [5] [nM] | IC50 [6] [nM] | IC50 [7] [nM] | IC50 [8] [nM] | IC50 [9] [nM] | IC50 [10] [nM] | IC50 [11] [nM] | Ratio IC50 [12] | Ratio IC50 [13] | Ratio IC50 [14] | IC50 [15] [nM] | IC50 [16] [nM] | IC50 [17] [nM] | Ratio IC50 [18] | Ratio IC50 [19] | Ratio IC50 [20] | also measured
CC(C)CN(C[C@@H](O)[C@H](Cc1ccccc1)NC(=O)O[C@H]1C2CO[C@H]3OCC1C3C2)S(=O)(=O)c1ccc2nc(NC3CC3)sc2c1 (some centres not stated) | 0.27 | 0.057 | 0.08 | 0.04 | 0.0026 | 0.26 | 0.39 | 0.17 | 1.8 | 35 | 0.028 | 0.4 | 5 | 90 | 0.03 | 0.012 | 0.19 | 0.7 | 0.007 | 0.03 | Ratio IC50 [21]: 0.07; Ratio IC50 [22]: 0.5; Ratio IC50 [23]: 0.15
COC(=O)N[C@H](C(=O)N[C@@H](Cc1ccccc1)[C@@H](O)CN(Cc1ccc(-c2ccccn2)cc1)NC(=O)[C@@H](NC(=O)OC)C(C)(C)C)C(C)(C)C [ATAZANAVIR] | 3.8 | > 1000 | 121 | – | 45 | – | 4.2 | – | – | – | 17 | – | – | – | 510 | 62 | > 1000 | 0.9 | 11 | 15 | Ratio IC50 [21]: 4; Ratio IC50 [22]: >238; Ratio IC50 [23]: >238
CC(C)CN(C[C@@H](O)[C@H](Cc1ccccc1)NC(=O)O[C@H]1CO[C@H]2OCC[C@H]21)S(=O)(=O)c1ccc2nc(NC3CC3)sc2c1 | – | – | – | 0.01 | – | 1.9 | 2 | 7.7 | 30 | 480 | – | 4 | 15 | 240 | – | – | – | – | – | – | –
Cc1cccc(C)c1OCC(=O)N[C@@H](Cc1ccccc1)[C@@H](O)C[C@H](Cc1ccccc1)NC(=O)[C@H](C(C)C)N1CCCNC1=O [LOPINAVIR] | 310 | > 1000 | >50 | – | > 1000 | – | 20 | > 1000 | > 1000 | > 1000 | 42 | >50 | >50 | >50 | > 1000 | 170 | 330 | 16 | >50 | 9 | Ratio IC50 [21]: 2; Ratio IC50 [22]: 17; Ratio IC50 [23]: >50
COc1ccc(S(=O)(=O)N(CC(C)C)C[C@@H](O)[C@H](Cc2ccccc2)NC(=O)O[C@H]2C3CO[C@H]4OCC2C4C3)cc1 (some centres not stated) | – | – | – | 0.014 | – | 2.7 | – | – | – | – | – | – | – | – | – | – | – | – | – | – | –
COc1ccc(S(=O)(=O)N(CC(C)C)C[C@@H](O)[C@H](Cc2ccccc2)NC(=O)O[C@@H]2C3CO[C@H]4OCC2C4C3)cc1 (some centres not stated) | – | – | – | 10.8 | – | > 1000 | – | – | – | – | – | – | – | – | – | – | – | – | – | – | –
CC(C)(C)NC(=O)[C@@H]1C[C@@H]2CCCC[C@@H]2CN1C[C@@H](O)[C@H](Cc1ccccc1)NC(=O)[C@H](CC(N)=O)NC(=O)c1ccc2ccccc2n1 | – | – | – | – | – | 21 | – | – | – | – | – | – | – | – | – | – | – | – | – | – | –
CC(C)CN(C[C@@H](O)[C@H](Cc1ccccc1)NC(=O)O[C@H]1C2CO[C@H]3OCC1C3C2)S(=O)(=O)c1ccc(N)cc1 (some centres not stated) | – | – | – | 0.013 | – | 2.8 | 3.3 | 30 | 340 | > 1000 | – | 9 | 103 | >303 | – | – | – | – | – | – | –
